A short description of assay [1]: Her2 expression decrease, cell viability multiplex – SKBR3 breast tumor cells, AlphaScreen, ATP viability, primary screen (AID 461;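 active = Her2 level under about 52% in both replicate screens, with viability over 70% of control, limit read from the data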;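 for Her2 level: lower value means less Her2 protein in the cells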;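 for viability: percent of carrier control wells set as 100% viability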). As to conditions: SKBR3 Her2 protein level, 18-24 h, measured here: SKBR3 viability, ATP luminescence, at 10 µM. (Alpha assays give light when donor and acceptor beads are brought close together.)
Assay [2] has as its target Receptor tyrosine-protein kinase erbB-2 (Homo sapiens) (UniProt P04626). The assay is described as above. Conditions: 18-24 h, at 10 µM, stronger effect = lower value.
Assay [3] can be described thus: reduced viability of SK-BR-3 breast cancer cells – cell-based, 24 h, human, pilot screen (AID 572;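 active = viability at or below 10% of carrier control in both of two separate runs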;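 note: compound exposure lasted between 18 and 24 h rather than exactly 24 h; 100% = carrier-treated control wells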). Conditions: SK-BR-3 viability, CellTiter-Glo luminescence, at 10 µM, stronger effect = lower value. In general terms: Cellular ATP, detected with luciferase, serves as a proxy for viable cell number.
Assay [4] in a line: HUVEC growth inhibition – cell-based, human, primary screen (AID 575;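 active = viability at or below 30% in both replicate assays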;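 note: 100% = median of untreated cell wells with 0.1% DMSO on each plate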). As to conditions: HUVEC proliferation, CellTiter-Glo luminescence, 72 h; at 10 µM; stronger effect = lower value. Summed up:
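System – primary HUVEC, no more than 12 passages · Medium – Low-serum (2% FBS) EBM, supplemented · Times – 72 h exposure, 37 °C, 5% CO2, 30 min RT equilibration · Measured by – luminescent ATP assay · Read-out – % viability relative to median vehicle-well signal on each plate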

A short description of assay [5]: H69AR cell proliferation blockers – human, duplicate replicates, primary screen (AID 580;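 active = viability at or under a set limit in both replicates, limit being median viability minus 3 SD, cut at about 48% in these data, passing the limit was not always enough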;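 note: 100% = mean luminescence of untreated wells and 0% = no signal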). Conditions: H69AR lung tumor cells viability, ATP luminescence, 72 h; at 10 µM; stronger effect = lower value.
Assay [6] is described as follows: MRP1 drug-resistance reversers in H69AR cells – cell-based, doxorubicin co-treatment, pilot screen (AID 601). Conditions: CellTiter-Glo, 72 h, at 10 µM; for differential viability (reversal): stronger effect = higher value.
A short description of assay [7]: yeast transport mutant growth inhibition pilot in 384-well plates, post-Golgi transport modulator project (AID 636; in the data active = inhibition above about 31%). Conditions: absorbance 615 nm, about 18 h, stronger effect = higher value.
Assay [8] is described as follows: growth suppression of yeast trafficking mutant, preliminary HTS, modulators of trafficking downstream of Golgi apparatus project, 1536-format plate, OD 615 nm (AID 637; in the data active = inhibition above about 30%). As to conditions: yeast transport mutant growth, absorbance 615 nm, 18 h; stronger effect = higher value.
[9] abbreviates: H69AR cells + 2 uM doxorubicin, measured here: viability with 2 uM doxorubicin, stronger effect = lower value.
Where [10] appears, read: H69AR cells, compound alone cytotoxicity.

Activity calls are given as the source filed them.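 Rule for the calls, unless noted: active = viability loss from added drug above about 55%, and viability with drug at most 40%, in both replicates (limit read from the data, passing the limit was not always enough); inconclusive = both conditions met in only one replicate; inactive = neither replicate meets both conditions.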

Sequence of Receptor tyrosine-protein kinase erbB-2 (Homo sapiens) (P04626 whole entry, looked up): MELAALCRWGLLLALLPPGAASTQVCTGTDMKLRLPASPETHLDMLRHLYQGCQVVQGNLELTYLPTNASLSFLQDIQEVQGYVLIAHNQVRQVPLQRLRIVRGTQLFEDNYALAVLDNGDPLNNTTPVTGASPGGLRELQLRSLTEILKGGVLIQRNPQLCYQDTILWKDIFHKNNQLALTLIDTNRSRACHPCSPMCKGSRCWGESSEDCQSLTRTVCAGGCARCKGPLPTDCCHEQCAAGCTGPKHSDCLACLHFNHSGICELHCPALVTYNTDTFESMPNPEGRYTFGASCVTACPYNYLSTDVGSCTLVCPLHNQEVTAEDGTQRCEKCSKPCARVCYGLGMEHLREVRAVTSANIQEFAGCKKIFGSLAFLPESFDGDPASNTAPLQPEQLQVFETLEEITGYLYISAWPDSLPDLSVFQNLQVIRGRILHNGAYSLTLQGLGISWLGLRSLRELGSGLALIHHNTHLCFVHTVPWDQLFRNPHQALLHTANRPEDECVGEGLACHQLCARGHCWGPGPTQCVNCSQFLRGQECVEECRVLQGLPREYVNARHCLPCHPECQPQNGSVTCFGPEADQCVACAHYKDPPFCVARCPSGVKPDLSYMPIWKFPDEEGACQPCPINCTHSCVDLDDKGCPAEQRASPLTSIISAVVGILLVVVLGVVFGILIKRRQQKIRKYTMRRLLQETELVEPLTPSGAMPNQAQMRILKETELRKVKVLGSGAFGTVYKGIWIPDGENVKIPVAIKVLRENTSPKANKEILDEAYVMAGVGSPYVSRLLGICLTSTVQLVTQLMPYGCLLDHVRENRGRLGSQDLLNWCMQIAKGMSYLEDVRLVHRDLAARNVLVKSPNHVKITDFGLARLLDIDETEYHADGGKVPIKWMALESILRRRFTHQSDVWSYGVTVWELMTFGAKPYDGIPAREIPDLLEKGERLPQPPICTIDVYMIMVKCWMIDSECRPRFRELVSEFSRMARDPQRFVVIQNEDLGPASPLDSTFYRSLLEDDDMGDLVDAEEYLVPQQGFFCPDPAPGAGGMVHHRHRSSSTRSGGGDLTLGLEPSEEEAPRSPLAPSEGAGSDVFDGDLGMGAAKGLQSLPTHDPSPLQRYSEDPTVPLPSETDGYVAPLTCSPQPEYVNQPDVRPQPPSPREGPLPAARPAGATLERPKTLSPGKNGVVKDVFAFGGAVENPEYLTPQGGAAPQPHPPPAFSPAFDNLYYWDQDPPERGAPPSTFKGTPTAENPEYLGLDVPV

With `CCOC(=O)CSC1=C(C#N)C(=O)NC2(CCCCC2)S1`, the viability was 108% in assay [1]; 108% (inactive) in assay [3]; 100% (inactive) in assay [4]; 108% (inactive) in assay [5]; 95.9% in assay [6] (setting [9]); 108% in assay [6] (setting [10]). Further, the Her2 level in assay [2] was 106% (inactive). For the same compound, the differential viability (reversal) in assay [6] (H69AR cells + 2 uM doxorubicin) is 12.1% (inactive). For the same compound, the inhibition in assay [7] was -6.16% (inactive); in assay [8], -5.24% (inactive).
As to `CCn1c2ccccc2c2cc(NC(=O)CSc3nnc(C4CC4)n3Cc3ccco3)ccc21`, the viability in assay [1] was 104%; in assay [3] it was 104% (inactive); in assay [4] it was 75.5% (inactive); in assay [5], 79% (inactive); in assay [6] (setting [9]), 95.2%; in assay [6] (setting [10]), 79%. For the same compound, the Her2 level in assay [2] was 88% (inactive). In assay [6] (H69AR cells + 2 uM doxorubicin), the differential viability (reversal) was -16.2% (inactive). Moreover, the inhibition was -6.45% (inactive) in assay [7] and -3.17% (inactive) in assay [8].
`CCN1CCN(c2c(Cl)cccc2NC(=O)c2ccco2)CC1`: the viability is 67.5% in assay [1]; 67.5% (inactive) in assay [3]; 98.1% (inactive) in assay [4]; 97.5% (inactive) in assay [5]; 90.1% in assay [6] (setting [9]); 97.5% in assay [6] (setting [10]). In assay [2], the Her2 level is 88% (inactive). Also, the differential viability (reversal) in assay [6] (H69AR cells + 2 uM doxorubicin) was 7.33% (inactive). The values for the inhibition in assay [7] and in assay [8] were -3.33% (inactive) and -0.32% (inactive), respectively.
Regarding `O=C(Nc1ccc(Cl)cc1)C1CC=CCC1C(=O)OCC(F)(F)C(F)F` (stereo not given), the viability in assay [1] was 93%; in assay [3] it was 93% (inactive); in assay [4], 103% (inactive); in assay [5], 94.6% (inactive); in assay [6] (setting [9]) it was 87.3%; in assay [6] (setting [10]), 94.6%. The Her2 level in assay [2] was 92.5% (inactive). Moreover, the differential viability (reversal) in assay [6] (H69AR cells + 2 uM doxorubicin) was 7.29% (inactive). Further, the inhibition in assay [7] is -6.89% (inactive); in assay [8] it was -3% (inactive).
Regarding `CCSc1nnc(-c2cccs2)o1`, the viability in assay [1] was 89%; in assay [3], 89% (inactive); in assay [4] it was 87.3% (inactive); in assay [5] it was 92.3% (inactive); in assay [6] (setting [9]), 96.6%; in assay [6] (setting [10]) it was 92.3%. Besides, the Her2 level in assay [2] is 106% (inactive). In addition, in assay [6] (H69AR cells + 2 uM doxorubicin), the differential viability (reversal) was -4.3% (inactive). Further, the results for the inhibition in assay [7] and in assay [8] were -0.13% (inactive) and -2.83% (inactive), respectively.
In the case of `O=C(Cn1nc(-c2ccc3c(c2)OCCO3)ccc1=O)Nc1ccc(N2CCOCC2)cc1`, the viability in assay [1] was 94%; in assay [3] it was 94% (inactive); in assay [4], 112% (inactive); in assay [5] it was 110% (inactive); in assay [6] (setting [9]), 93.2%; in assay [6] (setting [10]), 110%. The Her2 level in assay [2] was 108% (inactive). Moreover, the differential viability (reversal) in assay [6] (H69AR cells + 2 uM doxorubicin) is 16.4% (inactive). Moreover, the inhibition was -3.03% (inactive) in assay [7] and 0.17% (inactive) in assay [8].
Turning to `N#CCSc1nc2c(c(C3CC=CCC3)c1C#N)CCC2` (stereo not given), the viability in assay [1] is 88.5%; in assay [3] it was 88.5% (inactive); in assay [4] it was 63.4% (inactive); in assay [5], 100% (inactive); in assay [6] (setting [9]), 87.2%; in assay [6] (setting [10]), 100%. The Her2 level in assay [2] was 81.5% (inactive). In assay [6] (H69AR cells + 2 uM doxorubicin), the differential viability (reversal) was 12.8% (inactive). The inhibition in assay [7] is -3.07% (inactive); in assay [8] it was -1.94% (inactive).
On to `Cc1ccccc1-n1c(=O)cc(NCc2ccc3c(c2)OCO3)[nH]c1=O`, for which the viability in assay [1] was 94.5%; in assay [3], 94.5% (inactive); in assay [4], 104% (inactive); in assay [5], 103% (inactive); in assay [6] (setting [9]) it was 100%; in assay [6] (setting [10]) it was 103%. For the same compound, the Her2 level in assay [2] was 89.5% (inactive). Besides, in assay [6] (H69AR cells + 2 uM doxorubicin), the differential viability (reversal) is 2.75% (inactive). Also, the inhibition in assay [7] was -2.57% (inactive); in assay [8], 1.75% (inactive).
As for `Cc1nc2c(=O)oc3ccccc3c2n1-c1ccccc1`, the viability is 117% in assay [1]; 117% (inactive) in assay [3]; 107% (inactive) in assay [4]; 98.4% (inactive) in assay [5]; 85.1% in assay [6] (setting [9]); 98.4% in assay [6] (setting [10]). For the same compound, the Her2 level in assay [2] was 100% (inactive). For the same compound, the differential viability (reversal) in assay [6] (H69AR cells + 2 uM doxorubicin) was 13.4% (inactive). For the same compound, the inhibition in assay [7] is -6.93% (inactive); in assay [8], 2.74% (inactive).
On to `Cc1ccc(OCC(O)Cn2c(=N)n(CCN3CCCCC3)c3ccccc32)cc1` (stereo not given), for which the viability was 79% in assay [1]; 79% (inactive) in assay [3]; 2.43% (active) in assay [4]; 18.6% (active) in assay [5]; 21.7% in assay [6] (setting [9]); 18.6% in assay [6] (setting [10]). Moreover, the Her2 level in assay [2] was 63% (inactive). In addition, the differential viability (reversal) in assay [6] (H69AR cells + 2 uM doxorubicin) is -3.16% (inactive). The inhibition is -4% (inactive) in assay [7] and -0.33% (inactive) in assay [8].
On to `CCOC(=O)N1CCN(C(=O)CN(c2ccc(C)cc2)S(=O)(=O)c2c(C)noc2C)CC1`, for which the viability in assay [1] is 81.5%; in assay [3] it was 81.5% (inactive); in assay [4], 106% (inactive); in assay [5], 86.1% (inactive); in assay [6] (setting [9]) it was 86.1%; in assay [6] (setting [10]), 86.1%. The Her2 level in assay [2] was 94% (inactive). Moreover, the differential viability (reversal) in assay [6] (H69AR cells + 2 uM doxorubicin) was -0.005% (inactive). In addition, the values for the inhibition in assay [7] and in assay [8] were -4.73% (inactive) and 6.51% (inactive), respectively.
For `O=C(CP(=O)(CO)CO)c1ccc(Cl)cc1`, the viability in assay [1] was 100%; in assay [3] it was 100% (inactive); in assay [4], 100% (inactive); in assay [5], 101% (inactive); in assay [6] (setting [9]) it was 92.3%; in assay [6] (setting [10]), 101%. Moreover, the Her2 level in assay [2] is 95% (inactive). Also, the differential viability (reversal) in assay [6] (H69AR cells + 2 uM doxorubicin) is 8.5% (inactive). For the same compound, the values for the inhibition in assay [7] and in assay [8] were -0.26% (inactive) and -2.18% (inactive), respectively.
Regarding `c1csc(-c2nc3nc4ccccc4nc3n2Cc2ccc3c(c2)OCO3)c1`, the viability in assay [1] was 98.5%; in assay [3], 98.5% (inactive); in assay [4] it was 61.6% (inactive); in assay [5], 78% (inactive); in assay [6] (setting [9]) it was 61.6%; in assay [6] (setting [10]), 78%. Also, the Her2 level in assay [2] is 75% (inactive). Further, the differential viability (reversal) in assay [6] (H69AR cells + 2 uM doxorubicin) was 16.4% (inactive). Besides, the inhibition is 10.5% (inactive) in assay [7] and 0.79% (inactive) in assay [8].
In the case of `Cc1ccc(S(=O)(=O)Cc2ccc(C(=O)NCCCN3CCN(C)CC3)o2)cc1`, the viability was 104% in assay [1]; 104% (inactive) in assay [3]; 96.9% (inactive) in assay [4]; 103% (inactive) in assay [5]; 92.1% in assay [6] (setting [9]); 103% in assay [6] (setting [10]). Further, the Her2 level in assay [2] is 99.5% (inactive). Moreover, in assay [6] (H69AR cells + 2 uM doxorubicin), the differential viability (reversal) is 11% (inactive). The results for the inhibition in assay [7] and in assay [8] were -0.66% (inactive) and -5.64% (inactive), respectively.

As a reminder, the viability is a read-out of living cells in per cent, often relative to untreated cells. In general, inhibition refers to the drop in the measured response relative to a control, in per cent.
